The record followed here is the EternaBench riboswitch data.

The data set has as its system MS2 coat protein. Nature of the data set: apparent Kd, MS2 coat protein; higher = weaker binding; RNA-MaP array; FMN 200 µM where present. A digest of the protocol: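 The apparent Kd is the median of filtered binding-curve fits, one per cluster, to green signal normalised to red-channel RNA signal and control-cluster median Fmax. The clusters were on Illumina sequencing chips, and stalled E. coli RNA polymerase had transcribed the designs on them. Titration used SNAP-549-labelled MS2 coat protein from 0.7 or 1.5 nM, doubling to 3 µM, without and then with constant ligand, in 100 mM Tris-HCl pH 7.5, 80 mM KCl, 4 mM MgCl2, BSA, DTT, yeast tRNA and Tween-20.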

[1] abbreviates: designed as: OFF switch for flavin mononucleotide, no ligand.
The mark [2] stands for this setting: ligand present: flavin mononucleotide, designed as: OFF switch for flavin mononucleotide.
The mark [3] stands for this setting: designed as: ON switch for flavin mononucleotide, no ligand.
The mark [4] stands for this setting: ligand present: flavin mononucleotide, designed as: ON switch for flavin mononucleotide.

Usually apparent Kd stands for the concentration giving half-maximal binding under the conditions of the assay. On to “CUUCAGUGAGGAUAUACAUAACGGGACGUUAAUAUCGUUAGGUAGAAGGCACAUGAGGAUCACCCAUGUUUAAA”, for which the “apparent Kd” value was 92 nM under setting [1] and 66 nM under setting [2].

Turning to “CAGAAGUCAGGAUAUGCAUGGCGGGACUUGCGUCGUGGCGUGCAGAAGGGACAUGAGGAUCACCCAUGUGGAGU”, the “apparent Kd” value is 173 nM under setting [1] and 251 nM under setting [2].

Regarding “GGGUGGGUACAGAAGGGAGUGAUGGGUUUUUGGUUUGACAUGAGGAUCACCCAUGUUUAUCUGGUUCAGGAUAUGUAGUGGUGG”, the “apparent Kd” value turned out to be 149 nM under setting [3] and 97.3 nM under setting [4].

As to “ACAUGAGGAUCACCCAUGUGUGCAUAGGAUAUUGUGGAUUAGGGAUGUUUUUUUGGAUUUGCCUACAAGAAGGAUGAAAGUGUU”, the “apparent Kd” value runs as follows: under setting [3], 14.3 nM; under setting [4], 12.6 nM.

As for “GAUCGCCGUGUCAGGAUAUCUUGUGUACCCACGUUAGAGAAGGGACAUGAGGAUCACCCAUGUACCCUGGCUUU”, the “apparent Kd” value is, setting by setting: under setting [1], 20.6 nM; under setting [2], 20.5 nM.

For the sequence “UGGAUGUGGGUUCCACAUGAGGAUCACCCAUGUACCGAUGAGAGAAGGCACUCUAGUACCUAGAGUGAGGAUAUCUACAUUCAA”, the “apparent Kd” value came to 4.32 nM under setting [1] and 9.75 nM under setting [2].

“UUAAUUAUGUAAGGAUAUACAUGAGGAUUUCUCGUAGAAGGUACAUUACAUGAGGAUCACCCAUGUGGGUGUCCGUAGACGCCA”: the “apparent Kd” value reads like this: under setting [3], 632 nM; under setting [4], 614 nM.

With “GGUUGGCGAGGAUAUACAUGAGGAUCACCCAUGUGGUCCUAAAAUAAAAUAAACCUUUGUAGAAGGCGCGGGUC”, the “apparent Kd” value came to 268 nM under setting [1] and 428 nM under setting [2].

Take “UCCACUGCUGAGAAGGGAUACGUGUGGUUCGAAUCAGGAUAUCGAUACAGUGCAGCAUGAGGACAUGAGGAUCACCCAUGUAUU”: the “apparent Kd” value by setting is: under setting [3], 19.1 nM; under setting [4], 14.2 nM.

In the case of “CGCUAAUAAUUAAUAUUAAUUGUACAGGAUAUGUAACAUGAGGAUCACCCAUGUAUUGGGUUUAAACAGAAGGGUAUAUUAGCG”, the “apparent Kd” value by setting is: under setting [1], 387 nM; under setting [2], 92.4 nM.

Take “GCACGAUCCUCAGGAUAUCACUGAAACAUGAGGAUCACCCAUGUGCGCAGAUGAGAAGGGAGGACUCCGUCUGACUAAAAGUUA”: the “apparent Kd” value by setting is: under setting [3], 113 nM; under setting [4], 9.95 nM.

Turning to “UAUAUAUAGUAAGGAUAUGUAUAUAUUUAAUAAACAGAAGGUACUGACAUGAGGAUCACCCAUGUUUUAGUGUGGGCAUGUAGA”, the “apparent Kd” value under setting [1] was 74.1 nM and the “apparent Kd” value under setting [2] came out at 110 nM.

In the case of “AUGUUACAUGAGGAUCACCCAUGUGAGGAUAUGUGUAUCCCUAAAAAAGUGUGGGACCACAGAAGGUACUUGGA”, the “apparent Kd” value was found to be 51.5 nM under setting [1] and 50.4 nM under setting [2].

Consider “GUCAGCUCGUGAGGAUAUACAUGUGCUGGAUACAGCAUUAAAUAAUUCACAUGAGGAUCACCCAUGUAGAAGGCACGAGCUGAU”, for which the “apparent Kd” value is, setting by setting: under setting [1], 17.9 nM; under setting [2], 42.9 nM.

With “UUUUAGGCAGGAUAUACAUGAGGAUCACCCAUGUAAAUUUUUCGUUUAACUUGAAUGUGUAGAAGGGCCAUAUU”, the “apparent Kd” value stood at 20.5 nM under setting [1] and 21.4 nM under setting [2].

“CCGUCCCGGCUGCAGCUCGGUAACAUGAGGAUCACCCAUGUCAAGGAUAUAACCAUACUCGAUCGUUAGAAGGUGACAGGGUCC”: the “apparent Kd” value under setting [1] turned out to be 175 nM and the “apparent Kd” value under setting [2] was found to be 107 nM.

For “CUGUUCGGUGUAGGAUAUGCAUAUUCCCAUUAUGCAGAAGGACAUGAGGAUCACCCAUGUAUGUUAUUAUCAUGUGUUACAUGC”, the “apparent Kd” value is, setting by setting: under setting [1], 38.2 nM; under setting [2], 90.2 nM.

Take “AGCCGCUUAGGAUAUACCUAGAUUCUUCCGCGCUGUACGGUACAUGAGGAUCACCCAUGUAGAAGGAGGUGGCA”: the “apparent Kd” value reads like this: under setting [1], 23.5 nM; under setting [2], 29.7 nM.

“UCGAACGGAAACAAAGUAAAUAGACAUGAGGAUCACCCAUGUAAGGAUAUGCCUACUAAAAGUAGGCAGAAGGUACGCGUUCGA”: the “apparent Kd” value under setting [1] came to 16.5 nM and the “apparent Kd” value under setting [2] stood at 20.7 nM.

Turning to “CGGGCUGCCAGAGGAUAAUGGACAUGAGGAUCACCCAUGUGUCAGGAUAUGGGUUUCACAUGGACUCAGAAGGGACCAGCCCGA”, the “apparent Kd” value runs as follows: under setting [3], 82.5 nM; under setting [4], 22.4 nM.

In the case of “ACGUUUUAUGCAGGAUAUUGACAUAUAUUUAAACAAGAAGGGCAUUACAUGAGGAUCACCCAUGUUAUAAUGGUAUUUAAGUUC”, the “apparent Kd” value is, setting by setting: under setting [1], 14.7 nM; under setting [2], 15.6 nM.

Take “AGAAAACAUGAGGAUCACCCAUGUGAGGAUAUCGAUGUCCAAGGCCGGGUGCGGGACUCGAGAAGGCACUUGGG”: the “apparent Kd” value came out at 75.5 nM under setting [1] and 38.7 nM under setting [2].

As to “AUGUUGCGAGGAUAUAUUUAAUGGAUGAUAUUUAUUAGGGAACAUGAGGAUCACCCAUGUAGAAGGUGCAUAAC”, the “apparent Kd” value is 63.7 nM under setting [1] and 87 nM under setting [2].

“UGGAUCAUGGGAGGAUAUGGGAAGAUACAUGAGGAUCACCCAUGUUUAAGAAUGCCGAGAGGCAACUAGAAGGCCCAUGAUCCU”: the “apparent Kd” value is 1090 nM under setting [3] and 47.9 nM under setting [4].

Turning to “UGGUUGUCAGGAUAUUGGGUAUUCAACUUUAGUUUUAUAUUCGAGAAGGGACAUGAGGAUCACCCAUGUUACGU”, the “apparent Kd” value turned out to be 36.2 nM under setting [1] and 166 nM under setting [2].

With “CGUCUGGAUCAAGGAUAUGUCAAGACGCUCCGCGUACACAUGAGGAUCACCCAUGUCAACAAAUGACAGAAGGUGAUAAUGGCC”, the “apparent Kd” value under setting [3] was 80.3 nM and the “apparent Kd” value under setting [4] stood at 444 nM.

In the case of “AUUAUGCAGCAGGAUAUCGAUCCGCGGUAUGAUCGAGAAGGGCUGACAUGAGGAUCACCCAUGUGCGUCCUAGG”, the “apparent Kd” value reads like this: under setting [1], 39.8 nM; under setting [2], 147 nM.

Consider “CAAUUUAUGUCAGGAUAUACAAUACAAUGAUUAGUAGAAGGGAUUAAUACAUGAGGAUCACCCAUGUCAUGUGUCAUCGUAACC”, for which the “apparent Kd” value runs as follows: under setting [1], 22.3 nM; under setting [2], 17.4 nM.

As for “GACAGACAUGAGGAUCACCCAUGUGAAAACGUACAAGGAUAUGUGUGGAAACCGUACUAUACAGAAGGUGUCUGUC”, the “apparent Kd” value is 94.5 nM under setting [3] and 87 nM under setting [4].

As to “UGAUAGGACAGAGGAUAUACCGAUAGGAGAUACUAUCGACUAGUCCUCACAUGAGGAUCACCCAUGUAGAAGGCUGUCCUAUCU”, the “apparent Kd” value reads like this: under setting [1], 22.8 nM; under setting [2], 269 nM.

In the case of “UGAUAGGACAGAGGAUAUGCCGAUAGGAUCUACUAUCGAAGAAUCCUCACAUGAGGAUCACCCAUGUAGAAGGCUGUCCUAUCC”, the “apparent Kd” value is 8.68 nM under setting [1] and 39.5 nM under setting [2].

Turning to “CUCACGUUAGUAGGAUAUCCGACAUGAGGAUCACCCAUGUCACUGCGUCGCUAAGGUAGAUGCAAGGAGAAGGGCUGAUAAAUA”, the “apparent Kd” value is 259 nM under setting [3] and 124 nM under setting [4].

Consider “GCCAGAGCAGGAUAUUCAAUAUCACACAUGAGGAUCACCCAUGUCCGGCGAAAGCUGGAGGGAGAAGGGCUCUGGC”, for which the “apparent Kd” value runs as follows: under setting [1], 62.6 nM; under setting [2], 18.7 nM.

Take “AUGUUACAUGAGGAUCACCCAUGUGAGGAUAUGUGUACCGGUAAAAAAGUGAUUGGCCACAGAAGGCAUUUGGA”: the “apparent Kd” value under setting [1] turned out to be 33.2 nM and the “apparent Kd” value under setting [2] was 35.7 nM.

On to “UUAUUAUAUGUAGGAUAUGCAUAUUGUUGUUAUGCAGAAGGACAUGAGGAUCACCCAUGUGUAUUAUUGUUAUAUAUUAUAUAU”, for which the “apparent Kd” value is, setting by setting: under setting [1], 21.5 nM; under setting [2], 31.2 nM.

Regarding “GACUGCCGAGGAUAUACAUGAGGAUCACCCAUGUGCUUCAGCAUCGAAAGAUGCAUGGGUAGAAGGCGGUAGUC”, the “apparent Kd” value by setting is: under setting [1], 27.4 nM; under setting [2], 72 nM.

As for “UGCACAUGAGGAUCACCCAUGUAUUGUUCGGUUAAUAGAAGUGAGGAUAUGCUUAAAAUAAGGUAGCAGAAGGCACUGGGUUCA”, the “apparent Kd” value reads like this: under setting [3], 27.8 nM; under setting [4], 29.6 nM.

On to “GUAGCAUACCAAGGAUAUUCAGGGCUUGGAUAGACAUGAGGAUCACCCAUGUGGCGAAAGUCAAGGGAGAAGGUGGUAUGCUAC”, for which the “apparent Kd” value reads like this: under setting [3], 17.6 nM; under setting [4], 13.4 nM.

For “GUAGCAACAUGAGGAUCACCCAUGUAGGAUAUCGCUAUUGUAAUCAUGAAACAUGAUUACAAUAGCGAGAAGGACAUUGGCUAC”, the “apparent Kd” value came to 7.06 nM under setting [1] and 10.8 nM under setting [2].

Take “GGGUACAUCGGAGGAUAUCAUGUAAAUACAUGAGGAUCACCCAUGUCGAUGGAGACAUCGGAGAUUGAGAAGGCCGAUGUUCCG”: the “apparent Kd” value worked out at 202 nM under setting [3] and 9.84 nM under setting [4].

For “GGCCGUUUACAUGAGGAUCACCCAUGUCCGGAUUGUUGGCCCAGAAGGCAUUACGAAUUCGGCUAUGAGGAUAUGGGUUACAAG”, the “apparent Kd” value amounted to 215 nM under setting [3] and 119 nM under setting [4].

On to “GGGUGACAUGAGGAUCACCCAUGUCAGGAUAUUGAGCUUGAGCUGAAAAGUUCGAGUUCGAGAAGGGACUGCCC”, for which the “apparent Kd” value came out at 52 nM under setting [1] and 229 nM under setting [2].

For “CCACGUCACAUUUACAUGAGGAUCACCCAUGUCGAAAGACAUGAGGAUAUGCUACCUAAUUGGUAGCAGAAGGCAUGGACGUGG”, the “apparent Kd” value by setting is: under setting [3], 203 nM; under setting [4], 284 nM.

On to “GCUCGAUGCGCUGAGCACAUGAGGAUCACCCAUGUAAAAUGUCAGGAUAUUUACGUGCUUUAUGUAGAGAAGGGACUAUCGAGC”, for which the “apparent Kd” value by setting is: under setting [3], 60.5 nM; under setting [4], 24.1 nM.

Consider “AACAUGGUGCAGGAUAUCCAACAUAUCGCGAGAGGAGAAGGGUACACAUGAGGAUCACCCAUGUGUGGUCUGUU”, for which the “apparent Kd” value is, setting by setting: under setting [1], 29.3 nM; under setting [2], 223 nM.

“GCUGCAUAGGCAGGAUAUGCAAUAAUUCGAAUAAAAUAUAACGAAUUAACAUGAGGAUCACCCAUGUAGAAGGGCCUGUGCAGU”: the “apparent Kd” value under setting [1] was 18.4 nM and the “apparent Kd” value under setting [2] came to 16 nM.

Turning to “UAUUAUAUGGAGAAGGACAUGAGGAUCACCCAUGUCGCCGGGCCCGGGAAACCGGGCCCGGCCAUGUAGGAUAUCCGUAUGGUA”, the “apparent Kd” value was 6 nM under setting [1] and 7.96 nM under setting [2].

For the sequence “UAAAGCGUAGAUAAUUAUGUUACAUGAGGAUCACCCAUGUCAUAGGAUAUGCAGUGGAAUACACUGCAGAAGGAUGAAUCGCAG”, the “apparent Kd” value under setting [1] worked out at 24.9 nM and the “apparent Kd” value under setting [2] was 33.3 nM.
